Test results from ChEMBL document CHEMBL3877298, “Discovery of benzimidazole derivatives as modulators of mitochondrial function: A potential treatment for Alzheimer's disease” (Eur J Med Chem, 2017).

Experiments:
[1] = MRT in Sprague-Dawley rat at 10 mg/kg, iv by LC-MS/MS analysis; format: ADME, organism-based; conditions: in vivo
Outline: (§1)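 Male SD rats, 8 weeks old, given 10 mg/kg intravenously (n = 4). Plasma mixed with carbamazepine internal standard in acetonitrile, vortexed, centrifuged at 10,000×g, and the supernatant analysed by LC-MS/MS. Parameters reported as mean ± SD.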

[2] = Cytotoxicity against mouse HT22 cells assessed as cell viability at 5 uM after 24 hrs by MTT assay relative to control; format: toxicity, HT-22; conditions: read-out: Activity
Outline: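 MTT was added for 2 h, then solubilising solution (10% Triton X-100 in isopropanol with 0.1 M HCl) for 2 h more. Absorbance read at 560 nm; % inhibition normalised to vehicle, and viability taken from compound-only wells.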

CYP2D6 = CYP2D6 (Homo sapiens, UniProt P10635); assay: Inhibition of recombinant human CYP2D6 expressed in baculosomes coexpressing rabbit NADPH-P450 reudctase assessed as residual activity at 10 uM preincubated for 5 mins followed by substrate and NADP+ addition measured after 20 mins by fluorescence assay relative to control; format: ADME; conditions: read-out: Activity
Chain of CYP2D6 (P10635 whole entry): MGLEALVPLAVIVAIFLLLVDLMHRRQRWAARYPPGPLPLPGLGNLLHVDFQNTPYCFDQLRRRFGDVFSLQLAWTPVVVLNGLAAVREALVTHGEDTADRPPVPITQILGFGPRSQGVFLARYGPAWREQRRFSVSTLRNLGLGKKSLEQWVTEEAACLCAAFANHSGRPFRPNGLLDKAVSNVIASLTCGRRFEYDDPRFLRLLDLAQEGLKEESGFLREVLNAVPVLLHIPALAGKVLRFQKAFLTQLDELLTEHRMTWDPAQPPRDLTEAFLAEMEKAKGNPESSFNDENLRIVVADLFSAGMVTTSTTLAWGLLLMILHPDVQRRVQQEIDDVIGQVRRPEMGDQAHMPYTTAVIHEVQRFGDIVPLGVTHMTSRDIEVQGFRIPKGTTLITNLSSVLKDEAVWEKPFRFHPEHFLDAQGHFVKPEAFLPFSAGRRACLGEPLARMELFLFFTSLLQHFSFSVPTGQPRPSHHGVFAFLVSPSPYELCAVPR
Outline: (§2)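 Vivid CYP450 kit: recombinant human CYP isozyme in Baculosomes with rabbit NADPH-P450 reductase, plus regeneration system (3.3 mM glucose-6-phosphate, 0.3 U/mL G6PDH in 100 mM potassium phosphate, pH 8.0). Mixture preincubated with sample for 5 min at 37 °C. Vivid substrate and 0.1 mM NADP+ were then added, and remaining activity read by fluorescence after 20 min.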

Mus musculus [3] = assay: Reversal of coginitive deficit in double APP/PS1 transgenic Alzheimer's disease mouse model assessed as increase in freezing response at 30 mg/kg, po daily for 1 month by contextual fear conditioning test; format: functional
[4] = Terminal half life in Sprague-Dawley rat at 10 mg/kg, po by LC-MS/MS analysis; format: ADME, organism-based; conditions: in vivo, read-out: beta t1/2
Outline: (§3)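 Male SD rats, 8 weeks old, acclimatised at least 1 week; compound dissolved at 10 mg/2 mL in N-methyl-2-pyrrolidone/Tween80/water (1:2:7) by 5 min sonication, given 10 mg/kg by oral gavage at 2 mL/kg (n = 5). Heart-puncture blood drawn at 30 min and 3 h, plasma spun and stored at -70 °C. Samples mixed with carbamazepine internal standard in acetonitrile and assayed by LC-MS/MS.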

Mus musculus [5] = assay: Cognition enhancing effect in ICR mouse model of acute Alzheimer's disease assessed as reversal of amyloid beta (1 to 42)-induced cognitive deficit by measuring spatial working memory at 30 mg/kg, ip daily for 6 days measured on day 7 by Y maze spontaneous alteration test relative to control; format: functional
Outline: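 Male ICR mice (6 weeks, 30–33 g) received Aβ1-42 500 pmol ICV in 10% DMSO/PBS. Compound in 20% cyclodextrin was given at 30 mg/kg daily for 6 days (n = 7 per group). One day later, each mouse explored a three-arm Y-maze for 8 min, and the sequence of arm entries was used to calculate % spontaneous alternation.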

[6] = AUClast in Sprague-Dawley rat at 10 mg/kg, iv by LC-MS/MS analysis; format: ADME, organism-based; set-up: dose 10 mg/kg, route intravenous, time 0 - last; conditions: in vivo; outline: as §1
[7] = Terminal half life in Sprague-Dawley rat at 10 mg/kg, iv by LC-MS/MS analysis; format: ADME, organism-based; conditions: in vivo, read-out: beta t1/2; outline: as §1
[8] = Total clearance in Sprague-Dawley rat at 10 mg/kg, iv by LC-MS/MS analysis; format: ADME, organism-based; conditions: in vivo; outline: as §1
[9] = AUC (0 to infinity) in Sprague-Dawley rat at 10 mg/kg, po by LC-MS/MS analysis; format: ADME, organism-based; set-up: dose 10 mg/kg, route oral, time infinity; conditions: in vivo; outline: as §3
[10] = AUClast in Sprague-Dawley rat at 10 mg/kg, po by LC-MS/MS analysis; format: ADME, organism-based; set-up: dose 10 mg/kg, route oral, time 0 - last; conditions: in vivo; outline: as §3
CYP2C19 = CYP2C19 (Homo sapiens, UniProt P33261); assay: Inhibition of recombinant human CYP2C19 expressed in baculosomes coexpressing rabbit NADPH-P450 reudctase assessed as residual activity at 10 uM preincubated for 5 mins followed by substrate and NADP+ addition measured after 20 mins by fluorescence assay relative to control; format: ADME; conditions: read-out: Activity; outline: as §2
Chain of CYP2C19 (P33261 whole entry): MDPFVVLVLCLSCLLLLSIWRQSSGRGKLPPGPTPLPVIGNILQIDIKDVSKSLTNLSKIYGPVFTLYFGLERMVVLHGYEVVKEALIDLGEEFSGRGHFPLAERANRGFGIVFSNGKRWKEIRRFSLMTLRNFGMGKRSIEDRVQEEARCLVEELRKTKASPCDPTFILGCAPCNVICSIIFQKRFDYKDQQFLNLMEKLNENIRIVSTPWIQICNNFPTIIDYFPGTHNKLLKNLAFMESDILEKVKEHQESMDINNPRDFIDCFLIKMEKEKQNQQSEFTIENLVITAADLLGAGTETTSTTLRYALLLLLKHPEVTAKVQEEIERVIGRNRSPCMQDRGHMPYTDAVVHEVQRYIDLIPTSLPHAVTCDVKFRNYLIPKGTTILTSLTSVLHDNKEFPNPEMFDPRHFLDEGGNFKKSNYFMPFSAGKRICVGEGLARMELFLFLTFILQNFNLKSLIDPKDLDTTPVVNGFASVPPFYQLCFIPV

[11] = molecular target: Translocator protein (Mus musculus) (UniProt P50637); assay: Inhibition of TSPO in mouse HT22 cells assessed as protection against amyloid beta (1 to 42)-induced mitochondrial membrane potential loss by measuring recovery of ATP production at 5 uM preincubated for 10 mins followed by amyloid beta (1 to 42) addition measured after 7 hrs by luciferase reporter gene assay relative to control; format: cell-based; set-up: scale not given: the % may be the effect or the level left; conditions: HT-22
Chain of Translocator protein (Mus musculus) (P50637 whole entry, looked up): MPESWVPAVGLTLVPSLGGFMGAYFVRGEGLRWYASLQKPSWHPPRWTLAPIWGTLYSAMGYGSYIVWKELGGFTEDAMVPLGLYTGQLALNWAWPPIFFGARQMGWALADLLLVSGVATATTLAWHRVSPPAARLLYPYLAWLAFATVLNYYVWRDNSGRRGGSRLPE
Outline: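 HT22 cells at 7000 per well were given compound (5 µM) for 10 min at 37 °C, then Aβ1-42 (5 µM) or DMSO vehicle, and incubated 7 h. Cells were washed, lysed in 1% Triton X-100, and protein-equalised by BCA. ATP was measured by luciferin/luciferase luminescence and normalised to vehicle.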

[12] = Ratio of drug level in brain to plasma in Sprague-Dawley rat at 10 mg/kg, po at 2 hrs post dose by LC-MS/MS analysis; format: ADME, organism-based; conditions: brain and plasma, read-out: BPR
[13] = Drug excretion in Sprague-Dawley rat at 10 mg/kg, iv by LC-MS/MS analysis; format: ADME, organism-based; conditions: in vivo, read-out: Drug excretion

Structure (SMILES): Cc1ccc(C(C)C)cc1NC(=O)Cn1c(Cc2c(Cl)cccc2Cl)nc2ccccc21
- MRT [1]: 1.12 h
- viability at 24 h, 5 µM [2]: 88 to 109%
- activity at 20 min, 10 µM (CYP2D6): 140%
- Activity (Mus musculus [3]): 12%
- half-life [4]: 1.49 h
- Activity (Mus musculus [5]): 72%
- AUC(0-t) [6]: 1750 ng·h/mL
- half-life [7]: 2.62 h
- clearance [8]: 54.5 mL/min/kg
- AUC(0-inf) [9]: 136 ng·h/mL
- AUC(0-t) [10]: 128 ng·h/mL
- activity at 20 min, 10 µM (CYP2C19): 57.3%
- Activity [11]: 95%
- Kp at 2 h [12]: 1.02
- dose excreted [13]: 0.03%
